Measurements published in PubChem BioAssay AID493088 (Southern Research Specialized Biocontainment Screening …, 2011).
The source made the active and inactive calls.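 Rule for the calls: active = compounds blocking at least half of the virus-caused cell damage in the dose series; inactive = the rest.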

system: HEp-2 RSV Long CPE inhibition, luminescence; assay: RSV cytopathic effect inhibition, dose response, cell-based, HEp-2, RSV Long, synthesized compounds, set 5 (AID 493088)
In short: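 Material: RSV Long-infected HEp-2 cells. Also added: RSV strain Long at multiplicity of infection 0.45. Compound dosing: 8 doses, 1:2 steps, 0.39–50 µM, 0.5% DMSO. Schedule: 6-day incubation of infected, compound-treated cells at 37 °C. Measured by: luminescent CPE signal. Read-out: % CPE inhibition versus cell-only and virus-only wells, plus IC50.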

Structure (SMILES) | IC50
COCCCNC(=O)c1ccc(Cn2c(=O)c3ccccc3n(Cc3ccc(C)cc3)c2=O)cc1 | 1.71 µM
CC(=O)c1ccccc1NC(=O)[C@@H]1CCCN1S(=O)(=O)c1cccc2cccnc12 | > 50 µM (inactive)
Cc1ncccc1NC(=O)[C@@H]1CCCN1S(=O)(=O)c1cccc2cccnc12 | > 50 µM (inactive)
CCOC(=O)c1ccc2[nH]c3c(c2c1)CN(C)CC3 | 28.4 µM
CCc1ccccc1NC(=O)[C@@H]1CCCN1S(=O)(=O)c1cccc2cccnc12 | 16.2 µM
